Source: PubChem (several laboratories)
ARNT-TACC3 inh: disrupts binding between human ARNT and TACC3. inhibition, % at 9.99 µM. AlphaScreen His-ARNT PAS-B/GST-TACC3 binding, luminescence; TACC3 fragment carries E629A point mutation. hit rate 0.66% among 390,000. Q9Y6A5;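 active = mean inhibition of replicates at least 50% and at least half of replicates each reaching 50%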;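 also: 0% = complete ARNT plus TACC3 wells and 100% = ARNT alone without TACC3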
sPLA2-III inh: Blocks human group III sPLA2 activity | hit rate 0.56% among 370,000 | inhibition, % at 12.2 µM | QFRET BODIPY PC-A2 liposome hydrolysis, fluorescence | Q9NZ20;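 active = inhibition above mean plus 3 SD of compounds lying within the high and low control bounds, cut at about 19% in these data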;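 also: 0% = median of test compound wells and 100% = no enzyme DMSO wells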
SR-BI DiI inh: mouse SR-BI HDL lipid transfer inhibition; hit rate 0.96% among 320,000; Q61009; inhibition, % at 12.5 µM; AID 488896; ldlA[mSR-BI] CHO cells, DiI-HDL uptake fluorescence, 3 h;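 active = mean replicate inhibition of at least 70% and a set share of replicates each scoring 70 or more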;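 also: 0% = median of neutral control wells and 100% = median of positive control wells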
Target sequence (Q61009 whole entry, looked up): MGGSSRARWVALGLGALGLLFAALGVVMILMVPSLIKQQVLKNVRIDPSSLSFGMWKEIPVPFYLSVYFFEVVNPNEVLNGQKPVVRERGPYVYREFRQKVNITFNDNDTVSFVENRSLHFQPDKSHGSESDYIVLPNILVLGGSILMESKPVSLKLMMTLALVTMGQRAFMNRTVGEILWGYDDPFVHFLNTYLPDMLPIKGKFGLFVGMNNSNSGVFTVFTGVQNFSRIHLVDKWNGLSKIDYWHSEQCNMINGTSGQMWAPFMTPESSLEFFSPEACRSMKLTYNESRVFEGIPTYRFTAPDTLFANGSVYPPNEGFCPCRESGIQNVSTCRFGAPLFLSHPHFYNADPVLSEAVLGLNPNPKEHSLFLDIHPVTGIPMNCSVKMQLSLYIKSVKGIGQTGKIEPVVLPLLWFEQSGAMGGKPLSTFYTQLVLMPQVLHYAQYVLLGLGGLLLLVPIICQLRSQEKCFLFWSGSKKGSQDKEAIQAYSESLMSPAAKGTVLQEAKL
SR-BI DiI-HDL act: activators of SR-BI mediated HDL lipid uptake | CHO ldlA[mSR-BI] cells, DiI-HDL uptake fluorescence, 3 h; 100 = double the neutral-control signal | activation, % at 12.5 µM | hit rate 0.096% among 320,000 | AID 504775;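 active = mean replicate activation of at least 60% and every replicate at or above 60%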;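 also: 0% = median plate neutral-control signal and 100% = twice that signal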
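Test system: SR-BI-overexpressing, LDLR-lacking CHO cells; Also added: labelled HDL, 10 µg/mL; Measured by: bottom-read cell fluorescence after medium removal, ex 550/em 595 nm; Timing: 3 h uptake period with compound, 37 °C; Buffer or medium: F12, 0.5% BSA, 25 mM HEPES; Doses: single compound concentration, delivered by pin transfer.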
XiGFP reactiv: X-chromosome reactivation activator | AID 743238 | XiGFP mouse fibroblasts, % GFP-positive cells imaging, 3 d; cells co-treated with 5-aza-dC sensitizer; scaled so ellipticine positive control = 100% | hit rate 0.055% among 360,000 | activation, % at 7.58 µM;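 active = mean normalized replicate activation at least 10% and every replicate at or above 10%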;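 also: 0% = median of on-plate neutral control wells and 100% = ellipticine 6 µM median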
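System: 68-5-11 XiGFP fibroblast line | Buffer or medium: DMEM containing 5-aza-dC | Compound: Single point | Times: Compounds 3 days, fix/stain 15 min at room temperature | Benchmarks: Positive control ellipticine, 6 µM final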
NSD2 inh: NSD2 (human) methyltransferase inhibition; NSD2 peptide methylation, AlphaScreen, 120 min; inhibition, % at 12.5 µM; O96028; hit rate 0.54% among 310,000; in the data active = inhibition above about 50%
AlphaScreen ctr: counter-screen for ARNT/TACC3 inhibitors: AlphaScreen artifacts; shares compounds with ARNT-TACC3 inh; His-ARNT PASB-GST AlphaScreen artifact counter-screen, luminescence; AC50, µM (titrated, usually from 68 µM), for the others: at the highest dose activity change, negative = signal decrease; hit rate 50% among 1,200;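 active = every separate test run was called active for a drop in luminescence, with AC50 within twice the top valid dose, actives reach about 71 µM in these data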
hGIII sPLA2 conf: human GIII-sPLA2 inhibition, confirmation | shares compounds with sPLA2-III inh | recombinant hGIII-sPLA2, BODIPY PC-A2 QFRET fluorescence | inhibition, % at 12.2 µM | hit rate 34% among 2,000 | AID 743280;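 active = mean inhibition across triplicates above the hit cutoff set in the earlier primary screen, cut at about 19% in these data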;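 also: 0% = enzyme with DMSO and 100% = DMSO wells lacking enzyme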
535nm interf: counter-screen for HGIII-sPLA2 inhibitors: 535nm fluorescence interference. BODIPY FL product fluorescence interference, QFRET. inhibition, % at 12.2 µM. hit rate 8.5% among 2,000. shares compounds with sPLA2-III inh;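 active = average inhibition above the solvent-only control mean plus 3 SD, cut at about 6% in these data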;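 also: 0% = DMSO with substrate plus product and 100% = DMSO with substrate alone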
AlphaScreen art: AlphaScreen assay artifact in NSD2 counter-screen. shares compounds with NSD2 inh. AC35, µM (top dose mostly 10 µM), for the others: at the highest dose activity change, negative = signal loss. hit rate 9.4% among 1,500. AlphaScreen artifact counterscreen, preloaded methylated H4 peptide; call rule not given here
Numbers without * were called inactive; . = no result shown; + = active, no number; [ ] = dose if it differs, or a comment. Shown are actives, neighbours in structure and some others; about 2% of the full set was active somewhere.

SMILES | ARNT-TACC3 inh | sPLA2-III inh | SR-BI DiI inh | SR-BI DiI-HDL act | XiGFP reactiv | NSD2 inh | AlphaScreen ctr | others
Cc1[nH]n(-c2ccccc2)c(=O)c1C(c1ccc(C(=O)O)cc1)c1c(C)[nH]n(-c2ccccc2)c1=O | 18.1* | -1.8 | -7.2 | 7.2 | -0.1 | 57.3* | -18.1% | AlphaScreen art=0.0%
O=C(COC(=O)c1ccc([N+](=O)[O-])s1)NCCc1ccccc1 | 50.4* | . | 9.9 | -9.9 | . | 57.5* | -19.0% | AlphaScreen art=-1.5%
O=c1oc2c3c4c(cc2s1)CCCN4CCC3 | + | 3.4 | -3.1 | 3.1 | . | 22.3 | 44.1µM*
COCc1ccc(O)c2ncccc12 | 75.2* | 5.2 | -16.5 | 16.5 | . | -2.6 | 16.2µM*
COc1ccc(Nc2nc(N)nc(CN(C)C3CCCCC3)n2)cc1 | 55.7* | -3.6 | -37.6 | 37.6 | . | 0.7 | -9.7%
COc1ccc(-c2nc(-c3cccc(C)c3)no2)cc1OC | -11.1 | . | 11.7 | -11.7 | . | 1.5 | .
c1ccc(-c2ccc(CNc3nc(-c4ccccn4)nnc3-c3ccccc3)cc2)cc1 | . | 26.9* | . | . | . | -0.1 | 3.35µM* | hGIII sPLA2 conf=-0.7;535nm interf=-30.8
Cc1ccc(Nc2nc(-c3ccccn3)nnc2-c2ccccc2)cn1 | . | . | . | . | . | . | 0.424µM*
COc1ccc(C(=O)Oc2c(CN3CCOCC3)cc(Cl)c3cccnc23)cc1OC | . | 3.8 | . | . | 0.0 | . | .
Cc1ccc(NC2CCCN(C(=O)c3ccccc3N3CCOCC3)C2)cc1C (configuration not stated) | 0.5 | 6.8 | 3.2 | -3.2 | 0.0 | 9.4 | .
O=C(COc1ccc([N+](=O)[O-])cc1)Nc1nc(-c2ccccn2)cs1 | 62.8* | 15.0 | -10.2 | 10.2 | 0.2 | 19.7 | 47.7µM*
CCC(=O)NC(c1ccc(C)cc1)c1ccc2cccnc2c1O (configuration not stated) | 35.2* | 21.0* | 20.0 | -20.0 | 1.0 | 5.3 | 28.1µM* | hGIII sPLA2 conf=16.3;535nm interf=-12.1
CCCC(=O)NC(c1ccc(N(C)C)cc1)c1ccc2cccnc2c1O (configuration not stated) | 60.1* | 23.2* | -16.6 | 16.6 | 1.6 | 7.4 | 17.9µM* | hGIII sPLA2 conf=25.2*;535nm interf=-5.3
CC(=O)c1cc(Cc2csc(C(C)=O)c2)cs1 | -6.4 | 18.2 | 4.9 | -4.9 | . | -2.8 | .
O=Nc1ccc(O)c2ncccc12 | 56.7* | 3.1 | . | . | -0.2 | 64.2* | 68.8µM* | AlphaScreen art=1.4%
Cn1c2c(c(O)c(-c3ccccc3)c1=O)C(=O)CC(C)(C)C2 | -3.1 | 17.6 | 3.8 | -3.8 | 0.1 | -0.5 | .
C[C@H](CO)N1C[C@H](C)[C@@H](CN(C)S(=O)(=O)c2ccc(Cl)cc2)Oc2c(NC(=O)Nc3cccc4ccccc34)cccc2C1=O | 52.3* | . | . | . | -1.0 | . | 23.8µM*
CN(c1ccc(OCC(=O)NC2CCCC2)cc1)S(=O)(=O)c1cccs1 | -0.5 | -8.7 | 1.8 | -1.8 | . | -1.1 | .
COc1cc(CNCc2ccccn2)ccc1OCc1ccc(Cl)cc1Cl | 55.0* | 1.5 | 12.8 | -12.8 | . | 14.7 | -39.4%
O=C(CSc1cccc2cccnc12)N1CCCC1 | 87.3* | 3.6 | -5.7 | 5.7 | . | 5.3 | 10.2µM*
COc1ccccc1NC(=O)CSc1n[nH]c(-c2ccccn2)n1 | 60.7* | -11.7 | . | . | 0.2 | -7.0 | 11.1µM*
O=C(c1cc(-c2ccccc2)on1)N1CCN(c2ccncc2)CC1 | . | . | . | . | . | . | -7.3%[38 µM]
COc1cccc(CNC(=O)COC(=O)c2ccc(C(=O)c3ccccc3)cc2)c1 | 55.2* | -3.3 | -15.2 | 15.3 | 0.0 | -0.8 | -7.9%
CC1(C)CC2CC(C)(CN2C(=O)COC(=O)c2ccc(O)cc2O)C1 (configuration not stated) | 2.1 | -6.5 | -10.4 | 10.4 | 0.0 | 5.7 | .
c1ccc(CNc2ccccn2)cc1 | -3.6 | 8.4 | 0.7 | -0.7 | 0.0 | 0.4 | .
SMILES | ARNT-TACC3 inh | sPLA2-III inh | SR-BI DiI inh | SR-BI DiI-HDL act | XiGFP reactiv | NSD2 inh | AlphaScreen ctr | others
Cc1ccc(Nc2c(-c3ccccn3)nc3cccc(C)n23)cc1 | 55.6* | 22.9* | . | . | -0.2 | 35.8 | 19.8µM* | hGIII sPLA2 conf=12.0;535nm interf=-24.6
Cc1ccc(OCCC(=O)OCC(=O)Nc2ccc(C)c(S(=O)(=O)N3CCOCC3)c2)cc1 | . | -17.8 | -2.9 | 2.9 | 0.0 | 0.5 | .
O=C(c1cc(-c2ccccc2)on1)N1CCC(N2CCCC2)CC1 | . | . | . | . | . | . | 0.2%[38 µM]
Cc1ccc(Cn2cc(CN3CC=CS3(=O)=O)nn2)cc1 | . | 3.0 | . | . | . | . | .
COc1cc(/C=N/NC(=O)CSc2n[nH]c(=O)[nH]c2=O)cc(OC)c1O | 56.7* | -0.5 | -14.7 | 14.7 | 0.0 | -0.7 | -36.9%
C/C=C/c1ccc2c(c1)O[C@@H](CN(C)Cc1cccnc1)[C@H](C)CN([C@H](C)CO)S2(=O)=O | -3.4 | . | . | . | -0.3 | . | .
C[C@@H]1CN([C@@H](C)CO)C(=O)c2cccc(NC(=O)Nc3ccc(F)cc3)c2O[C@H]1CN(C)Cc1ccc(C(F)(F)F)cc1 | -2.8 | . | . | . | 0.4 | . | .
O=C(O)c1cc2c(cn1)[nH]c1ccccc12 | 75.5* | 5.4 | -13.7 | 13.7 | 0.0 | -0.9 | 9.73µM*
Cc1cccc(NC(=O)CN2CCN(C(=O)CNC(=O)Cc3cccc4ccccc34)CC2)c1C | -3.3 | -1.4 | 18.3 | -18.3 | 0.1 | . | .
Clc1ccc(-c2cn3cc(Cl)ccc3n2)cc1 | -10.6 | 2.8 | 52.8 | -52.8 | 0.0 | -3.5 | .
Cc1[nH][nH]c(=O)c1C(c1ccc(-c2ccccc2C(=O)O)o1)c1c(C)[nH][nH]c1=O | 53.7* | 2.5 | -3.7 | 3.7 | 0.0 | 78.4* | -12.4% | AlphaScreen art=-0.8%
COc1cc(C2C(C#N)=C(N)Oc3n[nH]c(C)c32)ccc1OC(=O)c1ccccc1 (configuration not stated) | 60.3* | -31.8 | -20.0 | 20.0 | . | -0.1 | -26.4%
O=C(Nc1ccccc1-c1nnn(CC(=O)N2CCc3ccccc3C2)n1)C1CCC1 | -2.4 | 4.1 | 54.7 | -54.7 | . | -3.6 | .
